Experimental data published in ChEMBL document CHEMBL2380239, “Novel ROS-activated agents utilize a tethered amine to selectively target acute myeloid leukemia” (Bioorg Med Chem Lett, 2013).

Experiments:
HeLa = assay: Cytotoxicity against human HeLa cells after 48 hrs by MTT assay; format: functional, cell-based
[1] = Therapeutic index, ratio of IC50 for human CD34-positive blood stem/progenitor cells to IC50 for human MA9.3 cells; details: CD34-positive blood stem/progenitor cells versus MA9.3 cells, read-out: Ratio IC50
Procedure, shortened: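 Cytotoxicity was measured in parallel on non-cancerous human CD34+ blood stem/progenitor cells (UCB) and on the MA9.3 AML line, which was made by introducing the MLL-AF9 oncogene into human CD34+ cells. The index is IC50 in CD34+ cells divided by IC50 in MA9.3, reported as mean ± error.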

[2] = Cytotoxicity against human MA9.3 cells after 48 hrs by MTT assay; format: functional, cell-based
Procedure, shortened: (§1)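 Non-transformed human CD34+ blood stem/progenitor cells from umbilical cord blood were run alongside MA9.3, an AML line made by introducing the MLL-AF9 oncogene into human CD34+ cells. IC50 was determined on each cell type. Therapeutic index is the ratio between the MA9.3 and CD34+ IC50 values.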

[3] = Cytotoxicity against human CD34-positive blood stem/progenitor cells after 48 hrs by MTT assay; format: cell-based; procedure, shortened: as §1
MDA-MB-468 = assay: Growth inhibition of human MDA-MB-468 cells after 48 hrs by sulforhodamine B assay; format: functional; details: MDA-MB-468, 48 h
Procedure, shortened: (§2)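 Run in the National Cancer Institute 60-cell-line panel screen. Viability was read by sulforhodamine B staining of total protein content, so it reflects cell number rather than metabolic activity. Values are reported as GI50.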

T47D = assay: Growth inhibition of human T47D cells after 48 hrs by sulforhodamine B assay; format: functional
Procedure, shortened: (§3)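 Run within the National Cancer Institute 60-cell-line panel. Viability was read by sulforhodamine B staining of total cellular protein, as a measure of cell number rather than metabolic activity. GI50 values were taken from the panel data.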

Hs-578T = assay: Growth inhibition of human Hs578T cells after 48 hrs by sulforhodamine B assay; format: functional; procedure, shortened: as §2
BT-549 = assay: Growth inhibition of human BT549 cells after 48 hrs by sulforhodamine B assay; format: functional; details: BT-549, 48 h; procedure, shortened: as §2
MDA-MB-231 = assay: Growth inhibition of human MDA-MB-231 cells after 48 hrs by sulforhodamine B assay; format: functional; details: MDA-MB-231, 48 h; procedure, shortened: as §2
MCF7 = assay: Growth inhibition of human MCF7 cells after 48 hrs by sulforhodamine B assay; format: functional; details: MCF7, 48 h; procedure, shortened: as §2
DU-145 = assay: Growth inhibition of human DU145 cells after 48 hrs by sulforhodamine B assay; format: functional; details: DU-145, 48 h; procedure, shortened: as §2
PC-3 = assay: Growth inhibition of human PC3 cells after 48 hrs by sulforhodamine B assay; format: functional; details: PC-3, 48 h; procedure, shortened: as §2
UO-31 = assay: Growth inhibition of human UO31 cells after 48 hrs by sulforhodamine B assay; format: functional; details: UO-31, 48 h; procedure, shortened: as §3
TK-10 = assay: Growth inhibition of human TK10 cells after 48 hrs by sulforhodamine B assay; format: functional; details: TK-10, 48 h; procedure, shortened: as §3
SN12C = assay: Growth inhibition of human SN12C cells after 48 hrs by sulforhodamine B assay; format: functional; procedure, shortened: as §3
RXF 393 = assay: Growth inhibition of human RXF393 cells after 48 hrs by sulforhodamine B assay; format: functional; details: RXF 393, 48 h; procedure, shortened: as §2
CAKI-1 = assay: Growth inhibition of human CAKI-1 cells after 48 hrs by sulforhodamine B assay; format: functional; details: CAKI-1, 48 h; procedure, shortened: as §2
A498 = assay: Growth inhibition of human A498 cells after 48 hrs by sulforhodamine B assay; format: functional; details: A498, 48 h; procedure, shortened: as §2
ACHN = assay: Growth inhibition of human ACHN cells after 48 hrs by sulforhodamine B assay; format: functional; procedure, shortened: as §2
SK-OV-3 = assay: Growth inhibition of human SKOV3 cells after 48 hrs by sulforhodamine B assay; format: functional; details: SK-OV-3, 48 h; procedure, shortened: as §2
786-0 = assay: Growth inhibition of human 786-0 cells after 48 hrs by sulforhodamine B assay; format: functional; details: 786-0, 48 h; procedure, shortened: as §2
OVCAR-8 = assay: Growth inhibition of human OVCAR8 cells after 48 hrs by sulforhodamine B assay; format: functional; details: OVCAR-8, 48 h; procedure, shortened: as §2
[4] = Growth inhibition of human NCI-ADR-RES cells after 48 hrs by sulforhodamine B assay; format: functional; procedure, shortened: as §2
OVCAR-4 = assay: Growth inhibition of human OVCAR4 cells after 48 hrs by sulforhodamine B assay; format: functional; details: OVCAR-4, 48 h; procedure, shortened: as §2
OVCAR-5 = assay: Growth inhibition of human OVCAR5 cells after 48 hrs by sulforhodamine B assay; format: functional; details: OVCAR-5, 48 h; procedure, shortened: as §2
IGROV-1 = assay: Growth inhibition of human IGROV1 cells after 48 hrs by sulforhodamine B assay; format: functional; details: IGROV-1, 48 h; procedure, shortened: as §2
OVCAR-3 = assay: Growth inhibition of human OVCAR3 cells after 48 hrs by sulforhodamine B assay; format: functional; details: OVCAR-3, 48 h; procedure, shortened: as §2
UACC-257 = assay: Growth inhibition of human UACC257 cells after 48 hrs by sulforhodamine B assay; format: functional; details: UACC-257, 48 h; procedure, shortened: as §3
UACC-62 = assay: Growth inhibition of human UACC62 cells after 48 hrs by sulforhodamine B assay; format: functional; details: UACC-62, 48 h; procedure, shortened: as §3
SK-MEL-28 = assay: Growth inhibition of human SK-MEL-28 cells after 48 hrs by sulforhodamine B assay; format: functional; details: SK-MEL-28, 48 h; procedure, shortened: as §2
SK-MEL-5 = assay: Growth inhibition of human SK-MEL-5 cells after 48 hrs by sulforhodamine B assay; format: functional; details: SK-MEL-5, 48 h; procedure, shortened: as §2
MDA-MB-435 = assay: Growth inhibition of human MDA-MB-435 cells after 48 hrs by sulforhodamine B assay; format: functional; details: MDA-MB-435, 48 h; procedure, shortened: as §2
SK-MEL-2 = assay: Growth inhibition of human SK-MEL-2 cells after 48 hrs by sulforhodamine B assay; format: functional; details: SK-MEL-2, 48 h; procedure, shortened: as §2
M14 = assay: Growth inhibition of human M14 cells after 48 hrs by sulforhodamine B assay; format: functional; details: M14, 48 h; procedure, shortened: as §2
U-251 = assay: Growth inhibition of human U251 cells after 48 hrs by sulforhodamine B assay; format: functional; details: U-251, 48 h; procedure, shortened: as §3
LOX IMVI = assay: Growth inhibition of human LOXIMVI cells after 48 hrs by sulforhodamine B assay; format: functional; procedure, shortened: as §2
SNB-19 = assay: Growth inhibition of human SNB19 cells after 48 hrs by sulforhodamine B assay; format: functional; details: SNB-19, 48 h; procedure, shortened: as §3
SNB-75 = assay: Growth inhibition of human SNB75 cells after 48 hrs by sulforhodamine B assay; format: functional; details: SNB-75, 48 h; procedure, shortened: as §3
SF-539 = assay: Growth inhibition of human SF539 cells after 48 hrs by sulforhodamine B assay; format: functional; details: SF-539, 48 h; procedure, shortened: as §2
SW-620 = assay: Growth inhibition of human SW620 cells after 48 hrs by sulforhodamine B assay; format: functional; details: SW-620, 48 h; procedure, shortened: as §3
SF-268 = assay: Growth inhibition of human SF268 cells after 48 hrs by sulforhodamine B assay; format: functional; details: SF-268, 48 h; procedure, shortened: as §2
HT-29 = assay: Growth inhibition of human HT-29 cells after 48 hrs by sulforhodamine B assay; format: functional; details: HT-29, 48 h; procedure, shortened: as §2
KM12 = assay: Growth inhibition of human KM12 cells after 48 hrs by sulforhodamine B assay; format: functional; details: KM12, 48 h; procedure, shortened: as §2
HCT-15 = assay: Growth inhibition of human HCT15 cells after 48 hrs by sulforhodamine B assay; format: functional; details: HCT-15, 48 h; procedure, shortened: as §2
HCT-116 = assay: Growth inhibition of human HCT116 cells after 48 hrs by sulforhodamine B assay; format: functional; details: HCT-116, 48 h; procedure, shortened: as §2
COLO 205 = assay: Growth inhibition of human COLO205 cells after 48 hrs by sulforhodamine B assay; format: functional; details: COLO 205, 48 h; procedure, shortened: as §2
[5] = Growth inhibition of human HCC2998 cells after 48 hrs by sulforhodamine B assay; format: functional; details: HCC 2998, 48 h; procedure, shortened: as §2
NCI-H522 = assay: Growth inhibition of human NCI-H522 cells after 48 hrs by sulforhodamine B assay; format: functional; details: NCI-H522, 48 h; procedure, shortened: as §2
NCI-H322M = assay: Growth inhibition of human NCI-H322M cells after 48 hrs by sulforhodamine B assay; format: functional; procedure, shortened: as §2
NCI-H23 = assay: Growth inhibition of human NCI-H23 cells after 48 hrs by sulforhodamine B assay; format: functional; details: NCI-H23, 48 h; procedure, shortened: as §2
HOP-92 = assay: Growth inhibition of human HOP92 cells after 48 hrs by sulforhodamine B assay; format: functional; details: HOP-92, 48 h; procedure, shortened: as §2
NCI-H226 = assay: Growth inhibition of human NCI-H226 cells after 48 hrs by sulforhodamine B assay; format: functional; details: NCI-H226, 48 h; procedure, shortened: as §2
HOP-62 = assay: Growth inhibition of human HOP62 cells after 48 hrs by sulforhodamine B assay; format: functional; details: HOP-62, 48 h; procedure, shortened: as §2
HL-60(TB) = assay: Growth inhibition of human HL-60(TB) cells after 48 hrs by sulforhodamine B assay; format: functional; details: HL-60, 48 h
Procedure, shortened: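 Tested through the National Cancer Institute's NCI-60 cell line panel screen. Viability was read by sulforhodamine B staining, which measures total cellular protein and so reflects cell number rather than metabolic activity. The value is reported as GI50.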

A549 = assay: Growth inhibition of human A549/ATCC cells after 48 hrs by sulforhodamine B assay; format: functional; details: A549, 48 h; procedure, shortened: as §2
RPMI-8226 = assay: Growth inhibition of human RPMI8226 cells after 48 hrs by sulforhodamine B assay; format: functional; details: RPMI-8226, 48 h; procedure, shortened: as §2
SR = assay: Growth inhibition of human SR cells after 48 hrs by sulforhodamine B assay; format: functional; procedure, shortened: as §3
MOLT-4 = assay: Growth inhibition of human MOLT4 cells after 48 hrs by sulforhodamine B assay; format: functional; details: MOLT-4, 48 h; procedure, shortened: as §2
CCRF-CEM = assay: Growth inhibition of human CCRF-CEM cells after 48 hrs by sulforhodamine B assay; format: functional; procedure, shortened: as §2

Compound `CCN(CCCOc1ccc(O)cc1)c1ccccc1` has an IC50 (HeLa) of 14 µM.

`CN(CCCOc1ccc(O)cc1)c1ccccc1` showed a selectivity ratio [1] of 7.7, an IC50 [2] of 0.7 µM and an IC50 [3] of 5.4 µM. For the same compound, the GI50 (MDA-MB-468) was 3.3 µM, the GI50 (T47D) was 4.6 µM and the GI50 (Hs-578T) was 3.1 µM. The GI50 (BT-549) was 1.7 µM, the GI50 (MDA-MB-231) was 6.9 µM and the GI50 (MCF7) was 2.6 µM. The GI50 (DU-145) was 2.8 µM, the GI50 (PC-3) was 2.1 µM and the GI50 (UO-31) was 0.4 µM. For the same compound, the GI50 (TK-10) was 8.3 µM, the GI50 (SN12C) was 3.1 µM and the GI50 (RXF 393) was 2.1 µM. For the same compound, the GI50 (CAKI-1) was 0.3 µM, the GI50 (A498) was 2.6 µM and the GI50 (ACHN) was 0.3 µM. The GI50 (SK-OV-3) was 11.5 µM, the GI50 (786-0) was 1.9 µM and the GI50 (OVCAR-8) was 1.5 µM. The GI50 [4] was 1.5 µM, the GI50 (OVCAR-4) was 11.7 µM and the GI50 (OVCAR-5) was 7.8 µM. For the same compound, the GI50 (IGROV-1) was 4.1 µM, the GI50 (OVCAR-3) was 4 µM and the GI50 (UACC-257) was 8.1 µM. For the same compound, the GI50 (UACC-62) was 2.1 µM, the GI50 (SK-MEL-28) was 12.3 µM and the GI50 (SK-MEL-5) was 2.1 µM. For the same compound, the GI50 (MDA-MB-435) was 6.6 µM, the GI50 (SK-MEL-2) was 10.5 µM and the GI50 (M14) was 1.7 µM. For the same compound, the GI50 (U-251) was 1.7 µM, the GI50 (LOX IMVI) was 2.8 µM and the GI50 (SNB-19) was 7.9 µM. The GI50 (SNB-75) was 3 µM, the GI50 (SF-539) was 0.6 µM and the GI50 (SW-620) was 1.3 µM. For the same compound, the GI50 (SF-268) was 2.2 µM, the GI50 (HT-29) was 5.6 µM and the GI50 (KM12) was 4.3 µM. It also gave a GI50 (HCT-15) of 3.5 µM, a GI50 (HCT-116) of 3.5 µM and a GI50 (COLO 205) of 13.8 µM. The GI50 [5] was 11.2 µM, the GI50 (NCI-H522) was 2.8 µM and the GI50 (NCI-H322M) was 12.6 µM. It also gave a GI50 (NCI-H23) of 3 µM, a GI50 (HOP-92) of 0.5 µM and a GI50 (NCI-H226) of 10.5 µM. For the same compound, the GI50 (HOP-62) was 10.5 µM, the GI50 (HL-60(TB)) was 0.9 µM and the GI50 (A549) was 2.2 µM. The GI50 (RPMI-8226) was 1.2 µM, the GI50 (SR) was 2.5 µM and the GI50 (MOLT-4) was 2 µM. It also gave a GI50 (CCRF-CEM) of 0.3 µM and an IC50 (HeLa) of 9 µM.
